From ChEMBL document CHEMBL1156009, “Eleven amino acid glucagon-like peptide-1 receptor agonists with antidiabetic activity” (J Med Chem, 2009) come the findings set out here.

Activity calls are given as the source filed them. The calls are words filed in the database; no cut-off is given here. Square brackets hold non-standard residues; d marks the D form. Peptide text beside a SMILES is read from it. Bip(2'-Et-4'-OMe) = CCc1cc(OC)ccc1-c1ccc(C[C@H](N)C(=O)O)cc1; Bip(2'-Me) = Cc1ccccc1-c1ccc(C[C@H](N)C(=O)O)cc1; αMePhe(2,6-F2) = C[C@](N)(Cc1c(F)cccc1F)C(=O)O; Aib = CC(C)(N)C(=O)O Some results are limits rather than exact numbers.

A short description of data set [1]: Half life in patient with type 2 diabetes at 2.5 to 25 nmol, iv administered as bolus dose. Format: ADME, organism-based. The note with it: human, in vivo.
The target in data set [2] is Glucagon-like peptide 1 receptor (Homo sapiens, UniProt P43220). The data set can be described thus: Agonist activity at human GLP1R expressed in CHO cells assessed as stimulation of intracellular [3H]cAMP accumulation after 30 mins by scintillation proximity assay. The class given is functional, cell-based. The procedure, abridged: (§1)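 CHO cells stably expressing human or mouse GLP-1R, grown in F-12 with 10% FBS plus Geneticin (0.4 mg/mL human, 1 mg/mL mouse), plated 2×10^4/well overnight. Half-log dilutions made in DMSO, then in DPBS with 0.1 mM IBMX and 0.05% BSA (final 1% DMSO). Cells exposed 30 min. cAMP read by SPA and converted to pmol via standard curve. Duplicates, at least three separate runs.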
Glucagon-like peptide 1 receptor (Homo sapiens, UniProt P43220), sequence (P43220 whole entry): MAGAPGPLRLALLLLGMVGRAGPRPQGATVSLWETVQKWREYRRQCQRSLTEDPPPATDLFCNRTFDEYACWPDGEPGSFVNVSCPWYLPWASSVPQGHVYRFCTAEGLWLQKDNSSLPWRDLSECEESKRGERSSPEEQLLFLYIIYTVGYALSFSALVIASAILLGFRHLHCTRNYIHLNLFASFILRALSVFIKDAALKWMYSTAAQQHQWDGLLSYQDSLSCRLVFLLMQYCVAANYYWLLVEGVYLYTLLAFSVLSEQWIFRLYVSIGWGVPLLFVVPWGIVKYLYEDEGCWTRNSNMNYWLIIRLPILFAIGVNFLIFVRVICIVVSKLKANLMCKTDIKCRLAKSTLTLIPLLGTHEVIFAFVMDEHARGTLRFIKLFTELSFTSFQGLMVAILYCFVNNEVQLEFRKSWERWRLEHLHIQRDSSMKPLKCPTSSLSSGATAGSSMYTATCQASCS
A general note: Changes in cAMP serve as a functional read-out for many G protein-coupled receptors.

Data set [3] concerns Mus musculus. Briefly: Antidiabetic activity in insulin-resistant ob/ob mouse assessed as increase in plasma insulin level at 300 nmol/kg, sc administered 30 mins before glucose infusion measured after 60 mins of glucose challenge by intraperitoneal glucose tolerance test. The class given is functional, organism-based. The method, boiled down:
(§2)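 Male ob/ob mice, 19 weeks old, 6 per group, randomized on fed glucose and body weight. After an 18 h fast, single sc dose in 1:1 propylene glycol/20 mM sodium phosphate pH 7.4 (0.1 mL/100 g) at -30 min. 2 g/kg glucose (50%) given ip at time 0. Tail bleeds at 0, 30, 60, 120 and 180 min into K-EDTA. Glucose measured on analyzer, insulin by ultrasensitive mouse ELISA. ANOVA with Dunnett's test versus vehicle.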

For data set [4], the target named is T1, Glucagon-like peptide 1 receptor (Mus musculus, UniProt O35659).
T1 sequence (O35659 whole entry): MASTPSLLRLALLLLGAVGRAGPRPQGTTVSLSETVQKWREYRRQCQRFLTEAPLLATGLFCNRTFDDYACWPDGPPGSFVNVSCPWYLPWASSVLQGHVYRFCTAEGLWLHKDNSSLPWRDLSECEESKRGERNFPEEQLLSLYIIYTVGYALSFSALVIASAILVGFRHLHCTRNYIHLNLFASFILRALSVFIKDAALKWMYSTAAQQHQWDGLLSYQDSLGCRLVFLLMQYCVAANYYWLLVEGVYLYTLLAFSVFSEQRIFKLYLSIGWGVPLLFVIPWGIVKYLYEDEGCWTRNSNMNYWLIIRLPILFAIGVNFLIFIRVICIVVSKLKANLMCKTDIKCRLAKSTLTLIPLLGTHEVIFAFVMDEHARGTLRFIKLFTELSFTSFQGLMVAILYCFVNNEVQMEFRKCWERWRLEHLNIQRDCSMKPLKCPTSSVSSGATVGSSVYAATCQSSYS
The data set can be described thus: Agonist activity at mouse GLP1R expressed in CHO cells assessed as stimulation of intracellular [3H]cAMP accumulation by scintillation proximity assay. Format: functional, cell-based. The procedure, abridged: as §1

For data set [5], the system named is Mus musculus. Briefly: Antidiabetic activity in insulin-resistant ob/ob mouse assessed as increase in plasma insulin level at 300 nmol/kg, sc administered 30 mins before glucose infusion measured after 30 mins of glucose challenge by intraperitoneal glucose tolerance test. Format: functional, organism-based. The method, boiled down:
as §2

Data set [6] can be described thus: Mean residence time in Beagle dog at 67 ug/kg, sc by LC-MS/MS analysis. The note with it: in vivo, 0.067 mg/kg. The class given is ADME, organism-based, Canis lupus familiaris.
Data set [7] deals with Canis familiaris. The data set can be described thus: Tmin in Beagle dog at 67 ug/kg, sc by LC-MS/MS analysis. The class given is ADME, organism-based, Canis lupus familiaris. The note with it: in vivo, 0.067 mg/kg.
Data set [8] concerns Mus musculus. The data set can be described thus: Antidiabetic activity in insulin-resistant ob/ob mouse assessed as reduction in plasma glucose level at 300 nmol/kg, sc administered 30 mins before glucose infusion measured after 30 to 180 mins of glucose challenge by intraperitoneal glucose tolerance test. Format: functional, organism-based. The method, boiled down:
as §2

Data set [9] in a line: Cmax in insulin-resistant ob/ob mouse at 300 nmol/kg, sc up to 24 hrs by LC-MS/MS analysis. Format: ADME, organism-based. More on the design: dose 300 nmol/kg, route subcutaneous. Conditions: in vivo. The method, boiled down:
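ob/ob mice dosed sc at 300 nmol/kg in 1:1 propylene glycol/20 mM sodium phosphate pH 7.4. Plasma sampled at 1, 2, 4, 6, 8 and 24 h and quantified by LC-MS/MS.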

For orientation: half-life means the time in which the quantity being followed falls by half. A high value points to slow decline. One may read the EC50 as the midpoint of the concentration-response curve. Broadly, the MRT is the average time that molecules of a dose stay in the body.

`CC[C@H](C)[C@H](NC(=O)[C@H](Cc1ccccc1)NC(=O)[C@H](CCC(=O)O)NC(=O)[C@H](CCCCN)NC(=O)[C@H](C)NC(=O)[C@H](C)NC(=O)[C@H](CCC(N)=O)NC(=O)CNC(=O)[C@H](CCC(=O)O)NC(=O)[C@H](CC(C)C)NC(=O)[C@@H](NC(=O)[C@H](CO)NC(=O)[C@H](CO)NC(=O)[C@@H](NC(=O)[C@H](CC(=O)O)NC(=O)[C@H](CO)NC(=O)[C@@H](NC(=O)[C@H](Cc1ccccc1)NC(=O)[C@@H](NC(=O)CNC(=O)[C@H](CCC(=O)O)NC(=O)[C@H](C)NC(=O)[C@@H](N)Cc1cnc[nH]1)[C@@H](C)O)[C@@H](C)O)C(C)C)[C@@H](C)O)C(=O)N[C@@H](C)C(=O)N[C@@H](Cc1c[nH]c2ccccc12)C(=O)N[C@@H](CC(C)C)C(=O)N[C@H](C(=O)N[C@@H](CCCCN)C(=O)NCC(=O)N[C@@H](CCCN=C(N)N)C(N)=O)C(C)C`: the half-life in [1] stood at 2 min. The EC50 in data set [2] came to 0.034 nM.
For the compound `CCc1cc(OC)ccc1-c1ccc(C[C@H](NC(=O)[C@H](CC(=O)O)NC(=O)[C@H](CO)NC(=O)[C@@H](NC(=O)[C@](C)(Cc2c(F)cccc2F)NC(=O)[C@@H](NC(=O)CNC(=O)[C@H](CCC(=O)O)NC(=O)C(C)(C)NC(=O)[C@@H](N)Cc2cnc[nH]2)[C@@H](C)O)[C@@H](C)O)C(=O)N[C@@H](Cc2ccc(-c3ccccc3C)cc2)C(N)=O)cc1` (H-H[Aib]EGT[αMePhe(2,6-F2)]TSD[Bip(2'-Et-4'-OMe)][Bip(2'-Me)]-NH2), the result in [3], in [5] and in data set [8] was Active. For the same compound, the EC50 in data set [4] was determined as 0.8 nM; in [2], 0.12 nM. Besides, the MRT in data set [6] came to 20 h. The Tmin in data set [7] is 24 h. Besides, the Cmax in [9] is > 2000 nM.
